Measured values collected from several papers.
Target: Mitogen-activated protein kinase 8 (MAPK8, Homo sapiens, UniProt P45983)

`COC(=O)Nc1nc2ccc(C(=O)c3ccccc3)cc2[nH]1` has a remaining binding of 14% (cell-free assay, competition with immobilised ligand; 10 µM).
With `CCC(=O)N[C@@H]1CC[C@H](C(=O)N(C)c2ccc(-c3nc4ccccc4o3)cc2)C1` the remaining binding was 53% (cell-free assay, competition with immobilised ligand; 1 µM).
For `C[C@@H]1CN(c2ccc3ncc(-c4ccc5[nH]nc(C6CC6)c5c4)n3n2)C[C@H](C)O1`, the remaining binding was 54% (binding, competition with immobilised ligand; 0.5 µM).
`CCN1CCN(Cc2ccc(C(=O)Nc3ccc(C)c(Oc4ccc5c(c4)CC(=O)N5)c3)cc2C(F)(F)F)CC1` gave a remaining binding of 82% (binding, competition with immobilised ligand; 1 µM).
The remaining binding of `C[C@H](NC(=O)c1cnc2n1[C@](C)(Cc1ccc(C#N)cc1)C(=O)N2c1cc(Cl)c(F)c(Cl)c1)C(=O)NC1(c2ccccn2)CC1` is reported as 81% (cell-free assay, competition with immobilised ligand; 1 µM).
With `O=C(c1ccc(Nc2ncc(Cl)c(-c3cc4ccccc4s3)n2)cc1)N1CCC(N2CCCC2)CC1` the remaining binding was 3% (binding, competition with immobilised ligand; 1 µM).
For `Nc1ncc2c(n1)-c1c([nH]c3ccc(C#CC4CC4)cc13)CCCC2`, the remaining binding was 66% (binding, competition with immobilised ligand; 1 µM).
With `N[C@H]1CCN(c2nccc(-c3cnn4ncccc34)n2)C1` the remaining binding was 85% (binding, competition with immobilised ligand; 1 µM).
For `O=C(O)c1cc(-c2ccc(C3CCNCC3)cc2)c2ccc(-c3ccc(C(F)(F)F)cc3)cc2c1`, the remaining binding was 100% (cell-free assay, competition with immobilised ligand; 1 µM).
The remaining binding of `c1cnn2ncc(-c3ccnc(N4CCC45COC5)n3)c2c1` is reported as 26% (binding, competition with immobilised ligand; 1 µM).
`COc1ncc2cc3ccccc3nc2c1C#N` gave a remaining binding of 100% (cell-free assay, competition with immobilised ligand; 5 µM).
The remaining binding of `O=C(NCC1CCOCC1)c1n[nH]cc1NC(=O)c1c(F)cccc1F` is reported as 16% (binding, competition with immobilised ligand; 1 µM).
The remaining binding of `Cc1cnn2ncc(-c3ccnc(N(C)C)n3)c2c1` is reported as 67% (binding; 1 µM).
`C[C@H](c1ccc(F)cc1)N(Cc1cccc(C(=O)O)c1)C(=O)c1cnc2ccccc2c1` has a remaining binding of 100% (cell-free assay, competition with immobilised ligand; 1 µM).
`O=C(NCCCN1CCOCC1)c1ccc(Nc2nccc(-c3cc4ccccc4s3)n2)cc1` has a remaining binding of 9.8% (binding, competition with immobilised ligand; 1 µM).
`CN(C)c1ncc(F)c(-c2cnn3ncccc23)n1` gave a remaining binding of 76% (binding, competition with immobilised ligand; 1 µM).
`NS(=O)(=O)c1cc(NC(=O)Cc2ccccc2)ccc1Oc1cccc(Cl)c1` gave a remaining binding of 69% (cell-free assay, competition with immobilised ligand; 1 µM).
With `CN(C)c1nccc(-c2cnc3ncccn23)n1` the remaining binding was 59% (binding, competition with immobilised ligand; 1 µM).
The remaining binding of `Nc1c(C(=O)NCc2ccc(C(=O)NCCCC3CCCCC3)cc2)cnn1-c1ccccc1` is reported as 100% (cell-free assay, competition with immobilised ligand; 0.1 µM).
`CNC(=O)[C@@H]1CC[C@@H](n2c(-c3ccc4cnccc4c3)nc3ccc(C(=O)NCc4cccc(C(N)=O)c4)cc32)C1` has a remaining binding of 82% (binding, competition with immobilised ligand; 1 µM).
`CN(c1nccc(-c2cnn3ncccc23)n1)C1CC1` has a remaining binding of 100% (binding; 1 µM).
`Cc1c[nH]c2nccc(Oc3c(F)cc(Nc4cc(Cl)nc(N)n4)cc3F)c12` has a remaining binding of 80% (cell-free assay, competition with immobilised ligand; 0.1 µM).
`Cc1cnc(Nc2ccc(C(=O)N3CCC(N4CCCC4)CC3)cc2)nc1-c1cc2ccccc2s1` gave a remaining binding of 4.5% (binding, competition with immobilised ligand; 1 µM).
For `C[C@H]1CCN(c2nccc(-c3cnn4ncccc34)n2)C1`, the remaining binding was 34% (binding, competition with immobilised ligand; 1 µM).
